Source: ChEMBL document CHEMBL1153436, “2-Pyridyl P1'-substituted symmetry-based human immunodeficiency virus protease inhibitors (A-792611 and A-790742) with potential for convenient dosing and reduced side effects” (J Med Chem, 2009)

What was measured:
[1] = AUC in dog at 5 mg/kg, po; format: ADME, organism-based, Canis lupus familiaris; set-up: dose 5 mg/kg, route oral; details: plasma
In short: (§1)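 Male and female beagle dogs (n = 3) given oral gavage doses formulated as 5 mg/mL solutions in 5% dextrose with 20% ethanol, 30% propylene glycol and methanesulfonic acid, alone or with RTV (2.5 or 5 mg/kg). Plasma was taken at 12 time points over 12 h, extracted with ethyl acetate/hexane and analysed by reversed-phase HPLC with internal standard. AUC in µg·h/mL; Cmax and C12h in µg/mL.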

[2] = AUC in dog at 2.5 mg/kg; format: ADME, organism-based, Canis lupus familiaris; set-up: dose 2.5 mg/kg; details: plasma; in short: as §1
Rattus norvegicus [3] = assay: Toxicity in Gunn rat assessed as unconjugated-bilirubin level at 100 mg/kg coadministered with ritonavir measured on day 1; format: organism-based; set-up: dose 100 mg/kg; details: in vivo
In short: (§2)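 Gunn rats (n = 8-10 per arm) dosed orally with compound in 5% ethanol/95% propylene glycol with p-toluenesulfonic acid, together with 50 mg/kg RTV. Plasma was sampled 4 h after the first and second doses. Drug was measured by HPLC and bilirubin […]. Change in bilirubin (mg/dL) reported as mean with SD.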

Rattus norvegicus [4] = assay: Toxicity in Gunn rat assessed as unconjugated-bilirubin level at 100 mg/kg coadministered with ritonavir measured on day 2; format: organism-based; set-up: dose 100 mg/kg; details: in vivo; in short: as §2
Serum [5] = assay: Drug level in Gunn rat serum at 100 mg/kg coadministered with ritonavir measured on day 1; format: ADME, organism-based; set-up: dose 100 mg/kg; details: in vivo; in short: as §2
Serum [6] = assay: Drug level in Gunn rat serum at 100 mg/kg coadministered with ritonavir measured on day 2; format: ADME, organism-based; set-up: dose 100 mg/kg; details: in vivo; in short: as §2
[7] = test system: Human immunodeficiency virus 1; assay: Antiviral activity against wild-type HIV1 pNL4-3 infected in human MT4 cells after 5 days by MTT assay; format: functional, organism-based; details: Human immunodeficiency virus 1, MT4, 120 h
[8] = test system: Human immunodeficiency virus 1; assay: Antiviral activity against wild-type HIV1 pNL4-3 infected in human MT4 cells after 5 days by MTT assay in presence of 50% human serum; format: functional, organism-based; details: Human immunodeficiency virus 1, MT4, 120 h
[9] = test system: Human immunodeficiency virus 1; assay: Antiviral activity against HIV1 bearing protease gene with A17 mutation infected in human MT4 cells after 5 days by MTT assay; format: functional, organism-based; details: Human immunodeficiency virus 1, MT4, 120 h
In short: (§3)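 HIV-1 A17 mutant clone carrying protease mutations L10F, V32I, M46I, I47V, Q58E and I84V, generated by in vitro serial passage under LPV/RTV. EC50 was determined in MT-4 cells. Wild-type reference strain was HIV-1 pNL4-3.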

[10] = test system: Human immunodeficiency virus 1; assay: Fold resistance, ratio of EC50 for HIV1 bearing protease gene with A17 mutation to EC50 for wild-type HIV1 pNL4-3; format: functional; in short: as §3
Rattus norvegicus [11] = assay: Toxicity in po dosed Gunn rat assessed as hyperbilirubinemia; format: organism-based; details: in vivo; in short: as §2

| AUC [1] [ng·h/mL] | AUC [2] [ng·h/mL] | SMILES | Activity (Rattus norvegicus [3]) [mg/dL] | Activity (Rattus norvegicus [4]) [mg/dL] | Drug uptake (Serum [5]) [µg/mL] | Drug uptake (Serum [6]) [µg/mL] | EC50 [7] [µM] | EC50 [8] [µM] | EC50 [9] [µM] | Ratio EC50 [10] | Activity (Rattus norvegicus [11]) |
| --- | --- | --- | --- | --- | --- | --- | --- | --- | --- | --- | --- |
| 8800 | 1560 | CC(C)c1nc(CN(C)C(=O)N[C@H](C(=O)N[C@@H](Cc2ccccc2)C[C@H](O)[C@H](Cc2ccccc2)NC(=O)OCc2cncs2)C(C)C)cs1 [RITONAVIR] | – | – | – | – | – | – | – | – | – |
| – | – | COC(=O)N[C@H](C(=O)NN(Cc1ccc(-c2ccccn2)cc1)C[C@H](O)[C@H](Cc1ccccc1)NC(=O)[C@@H](N1CCN(Cc2cccc(C)n2)C1=O)C(C)(C)C)C(C)(C)C | 0.536 | 0.685 | 8.87 | 8.88 | 0.002 | 0.03 | 0.017 | 9 | Toxic |
